Calls of active or inactive are those of the source. No cut-off for these calls is given here.
How the values were obtained:
Rattus norvegicus [1] = test: Volume of distribution in Sprague-Dawley rat at 40 mg/kg, po by LC-MS/MS method; assay type: ADME, organism-based; parameters: dose 40 mg/kg, route oral; settings: in vivo
Outline: (§1)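 Male Sprague−Dawley rats fasted 10−12 h, then given a single 40 mg/kg oral gavage as an aqueous 0.5% methyl cellulose suspension. Blood drawn from 0.25 to 120 h. Plasma spun at 2000g for 10 min at 4 °C and stored at −60 °C. LC-MS/MS, linear range 0.78−400 ng/mL.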

[2] = Elimination half life in Sprague-Dawley rat at 10 mg/kg, iv by LC-MS/MS method; assay type: ADME, organism-based; parameters: dose 10 mg/kg, route intravenous; settings: in vivo, read-out: beta t1/2 (converted)
Outline: (§2)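 Male Sprague−Dawley rats, 225 ± 25 g. Single tail-vein dose of 10 mg/kg in DMF/PG/water (5:4:1), 0.2 μ filtered. Blood drawn from 0.08 to 48 h. Plasma spun at 2000g for 10 min at 4 °C and kept at −60 °C. LC-MS/MS with linear range 0.78−400 ng/mL; noncompartmental parameters.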

Syrian golden hamster [3] = test: Antidyslipidemic activity in high fructose and high-fat diet fed dyslipidemic Syrian golden hamster model assessed as reduction in triglyceride level at 100 mg/kg/day for 7 days; assay type: functional, Mesocricetus auratus; parameters: scale not given: the % may be the effect or the level left
Outline: (§3)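 Syrian golden hamsters fed high-fructose high-fat diet; oral dosing in 1% gum acacia at 10, 30, 100 mg/kg (or 25 mg/kg) for 7 days, sham control given vehicle; plasma TG, cholesterol, LDL-C, HDL-C, glycerol and NEFA (kits), lipoprotein lipase activity and body weight; % change versus HFD control, six hamsters per group.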

Mus musculus [4] = test: Antihyperglycemic activity in diabetic C57BL/KsJ db/db mouse model assessed as reduction in hyperglycemia at 25 mg/kg, po qd for 10 days; assay type: functional; parameters: scale not given: the % may be the effect or the level left
Outline: (§4)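 db/db mice (C57BL/KsJ, 12−18 weeks, 40−50 g, glucose 200−350 mg/dL), housed at 23 ± 2.0 °C on a 12 h light cycle. Oral dosing daily for 10 days. Blood glucose checked each morning through day 9. Body weight recorded daily from day 1 to day 10. Mean % change versus vehicle, 5 mice per group; Student t test.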

Syrian golden hamster [5] = test: Antidyslipidemic activity in high fructose and high-fat diet fed dyslipidemic Syrian golden hamster model assessed as reduction in LDL-cholesterol level at 100 mg/kg/day for 7 days; assay type: functional, Mesocricetus auratus; parameters: scale not given: the % may be the effect or the level left; outline: as §3
[6] = Elimination half life in Sprague-Dawley rat at 40 mg/kg, po by LC-MS/MS method; assay type: ADME, organism-based; parameters: dose 40 mg/kg, route oral; settings: in vivo, read-out: beta t1/2 (converted); outline: as §1
[7] = Mean residence time in Sprague-Dawley rat at 10 mg/kg, iv by LC-MS/MS method; assay type: ADME, organism-based; parameters: dose 10 mg/kg, route intravenous; settings: in vivo; outline: as §2
Mus musculus [8] = test: Antidyslipidemic activity in diabetic C57BL/KsJ db/db mouse model assessed as increase in plasma HDL-C/cholesterol ratio at 25 mg/kg, po qd for 10 days; assay type: functional
Outline: (§5)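 db/db mice (blood glucose 200−350, TG 170−250, cholesterol 170−250, HDL-C 32−40 mg/dL) dosed orally at 25 mg/kg daily for 10 days; retro-orbital blood taken on day 11 for plasma TG, cholesterol and HDL-C (and HDL-C/CHOL ratio); mean % change versus vehicle control, 5 mice per group; Student t test.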

Mus musculus [9] = test: Antidyslipidemic activity in diabetic C57BL/KsJ db/db mouse model assessed as increase in plasma HDL-cholesterol level at 25 mg/kg, po qd for 10 days; assay type: functional; outline: as §5
Syrian golden hamster [10] = test: Antidyslipidemic activity in high fructose and high-fat diet fed dyslipidemic Syrian golden hamster model assessed as increase in HDL-cholesterol level at 100 mg/kg/day for 7 days; assay type: functional, Mesocricetus auratus
Rattus norvegicus [11] = test: Antihyperlipidemic activity in Triton-induced dyslipidemic Wistar rat model assessed as reduction in phospholipid level at 100 mg/kg, po; assay type: functional; parameters: scale not given: the % may be the effect or the level left
Outline: (§6)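 Male Wistar rats, 8−10 weeks, about 160 g, fed normal pellet diet. Triton X-100 given at 400 mg/kg ip; compound given orally in 1% gum acacia. Retro-orbital blood taken 18 h after Triton and serum separated at 1500g for 10 min. TG and cholesterol measured by kit. Mean % change versus dyslipidemic control, 5 animals.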

Mus musculus [12] = test: Antihyperglycemic activity in diabetic C57BL/KsJ db/db mouse model assessed as reduction in plasma insulin level in hyperglycemia at 25 mg/kg, po qd for 10 days; assay type: functional; parameters: scale not given: the % may be the effect or the level left
Outline: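 db/db mice dosed orally every day for 10 days. On day 11, retro-orbital blood was drawn and plasma insulin measured. Mean % change versus vehicle-treated control, 5 mice per group; Student t test.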

Syrian golden hamster [13] = test: Antidyslipidemic activity in high fructose and high-fat diet fed dyslipidemic Syrian golden hamster model assessed as reduction in cholesterol level at 100 mg/kg/day for 7 days; assay type: functional, Mesocricetus auratus; parameters: scale not given: the % may be the effect or the level left
[14] = Oral bioavailability in Sprague-Dawley rat at 40 mg/kg by LC-MS/MS method; assay type: ADME, organism-based; settings: in vivo; outline: as §1
[15] = Tmax in Sprague-Dawley rat at 40 mg/kg, po by LC-MS/MS method; assay type: ADME, organism-based; parameters: dose 40 mg/kg, route oral; settings: in vivo; outline: as §1
Mus musculus [16] = test: Antidyslipidemic activity in diabetic C57BL/KsJ db/db mouse model assessed as reduction in plasma triglyceride level at 25 mg/kg, po qd for 10 days; assay type: functional; parameters: scale not given: the % may be the effect or the level left; outline: as §5
Rattus norvegicus [17] = test: AUC in Sprague-Dawley rat at 40 mg/kg, po by LC-MS/MS method; settings: in vivo
Mus musculus [18] = test: Reduction in body weight in diabetic C57BL/KsJ db/db mouse model in hyperglycemia at 25 mg/kg, po qd for 10 days relative to untreated control; assay type: functional; outline: as §4
Mus musculus [19] = test: Antidyslipidemic activity in diabetic C57BL/KsJ db/db mouse model assessed as reduction in plasma cholesterol level at 25 mg/kg, po qd for 10 days; assay type: functional; parameters: scale not given: the % may be the effect or the level left; outline: as §5
[20] = Mean residence time in Sprague-Dawley rat at 40 mg/kg, po by LC-MS/MS method; assay type: ADME, organism-based; parameters: dose 40 mg/kg, route oral; settings: in vivo; outline: as §1
Rattus norvegicus [21] = test: Antihyperlipidemic activity in Triton-induced dyslipidemic Wistar rat model assessed as reduction in triglyceride level at 100 mg/kg, po; assay type: functional; parameters: scale not given: the % may be the effect or the level left; outline: as §6
Mus musculus [22] = test: Antihyperglycemic activity in diabetic C57BL/KsJ db/db mouse model assessed as improvement in glucose tolerance in hyperglycemia at 25 mg/kg, po qd for 10 days; assay type: functional
Outline: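 Male/female C57BL/KsJ db/db mice, 12−18 weeks, 40−50 g, selected for glucose 200−350 mg/dL. Oral dosing daily for 10 days. OGTT on day 10 after an overnight fast: compound at −30 min, then 3 g/kg oral glucose at 0 min. Glucose read at 30, 60, 90 and 120 min. AUC taken versus vehicle, 5 mice per group.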

[23] = Cmax in Sprague-Dawley rat at 40 mg/kg, po by LC-MS/MS method; assay type: ADME, organism-based; parameters: dose 40 mg/kg, route oral; settings: in vivo; outline: as §1
Syrian golden hamster [24] = test: Antidyslipidemic activity in high fructose and high-fat diet fed dyslipidemic Syrian golden hamster model assessed as increase in HDL-cholesterol level at 25 mg/kg/day for 7 days; assay type: functional, Mesocricetus auratus
Syrian golden hamster [25] = test: Antidyslipidemic activity in high fructose and high-fat diet fed dyslipidemic Syrian golden hamster model assessed as reduction in cholesterol level at 25 mg/kg/day for 7 days; assay type: functional, Mesocricetus auratus; parameters: scale not given: the % may be the effect or the level left
Syrian golden hamster [26] = test: Antidyslipidemic activity in high fructose and high-fat diet fed dyslipidemic Syrian golden hamster model assessed as reduction in triglyceride level at 25 mg/kg/day for 7 days; assay type: functional, Mesocricetus auratus; parameters: scale not given: the % may be the effect or the level left
Outline: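 HFD-fed Syrian golden hamsters, six per group, fed a high-fructose diet. Oral dosing in 1% gum acacia for 7 days. Sham group received vehicle. Plasma TG was measured and body weight tracked. Results given as % change versus HFD control.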

[27] = Plasma clearance in Sprague-Dawley rat at 10 mg/kg, iv by LC-MS/MS method; assay type: ADME, organism-based; parameters: dose 10 mg/kg, route intravenous; outline: as §2
Syrian golden hamster [28] = test: Antidyslipidemic activity in high fructose and high-fat diet fed dyslipidemic Syrian golden hamster model assessed as reduction in body weight at 25 mg/kg/day for 7 days; assay type: functional, Mesocricetus auratus; parameters: scale not given: the % may be the effect or the level left; outline: as §3
[29] = Volume of distribution in Sprague-Dawley rat at 10 mg/kg, iv by LC-MS/MS method; assay type: ADME, organism-based; parameters: dose 10 mg/kg, route intravenous; settings: in vivo; outline: as §2
[30] = Plasma clearance in Sprague-Dawley rat at 40 mg/kg, po by LC-MS/MS method; assay type: ADME, organism-based; parameters: dose 40 mg/kg, route oral; outline: as §1
Syrian golden hamster [31] = test: Antidyslipidemic activity in high fructose and high-fat diet fed dyslipidemic Syrian golden hamster model assessed as reduction in body weight at 100 mg/kg/day for 7 days; assay type: functional, organism-based; settings: Mesocricetus auratus; outline: as §3
[32] = Cmax in Sprague-Dawley rat at 10 mg/kg, iv by LC-MS/MS method; assay type: ADME, organism-based; parameters: dose 10 mg/kg, route intravenous; settings: in vivo; outline: as §2
Syrian golden hamster [33] = test: Antidyslipidemic activity in high fructose and high-fat diet fed dyslipidemic Syrian golden hamster model assessed as reduction in LDL-cholesterol level at 25 mg/kg/day for 7 days; assay type: functional, Mesocricetus auratus; parameters: scale not given: the % may be the effect or the level left; outline: as §3
Rattus norvegicus [34] = test: Antihyperlipidemic activity in Triton-induced dyslipidemic Wistar rat model assessed as reduction in cholesterol level at 100 mg/kg, po; assay type: functional; parameters: scale not given: the % may be the effect or the level left; outline: as §6
Rattus norvegicus [35] = test: AUC in Sprague-Dawley rat at 10 mg/kg, iv by LC-MS/MS method; settings: in vivo

With CC(C)(C)NCC(O)COc1ccc2c(=O)cc(-c3cc(OCc4ccccc4)cc(OCc4ccccc4)c3)oc2c1 (racemic) the Vd (Rattus norvegicus [1]) was 96.73 L/kg, the half-life [2] was 16.3 h and the Activity (Syrian golden hamster [3]) was 61.5%. It also gave an Activity (Mus musculus [4]) of 38.3%, an Activity (Syrian golden hamster [5]) of 61.9% and a half-life [6] of 19.6 h. The MRT [7] was 22.8 h, the “Percent increase in HDL-C/cholesterol ratio vs vehicle” value (Mus musculus [8]) was 55.7 and the Activity (Mus musculus [9]) was 20.9%. For the same molecule, the Activity (Syrian golden hamster [10]) was 20%, the Activity (Rattus norvegicus [11]) was 18% and the Activity (Mus musculus [12]) was 30.6%. It also gave an Activity (Syrian golden hamster [13]) of 22.9%, a bioavailability [14] of 29.5% and a Tmax [15] of 8 h. The Activity (Mus musculus [16]) was 20.1%, the AUC (Rattus norvegicus [17]) was 3469.28 ng·h/mL and the Activity (Mus musculus [18]) was “inactive”. The Activity (Mus musculus [19]) was 22.3%, the MRT [20] was 43.2 h and the Activity (Rattus norvegicus [21]) was 9%. The Activity (Mus musculus [22]) was 25.9%, the Cmax [23] was 60.9 ng/mL and the Activity (Syrian golden hamster [24]) was 13.3%. The Activity (Syrian golden hamster [25]) was 15.3%, the Activity (Syrian golden hamster [26]) was 22.2% and the clearance [27] was 60.8 mL/min/kg. The Activity (Syrian golden hamster [28]) was 8.89%, the Vd [29] was 69.4 L/kg and the CL/F [30] was 57 mL/min/kg. The Activity (Syrian golden hamster [31]) was “Active”, the Cmax [32] was 998 ng/mL and the Activity (Syrian golden hamster [33]) was 23.3%. The Activity (Rattus norvegicus [34]) was 21% and the AUC (Rattus norvegicus [35]) was 2717.5 ng·h/mL.
